Measured values published in ChEMBL document CHEMBL4138133, “2,3-Dihydro-3β-methoxy Withaferin-A Protects Normal Cells against Stress: Molecular Evidence of Its Potent Cytoprotective Activity” (J Nat Prod, 2017).
The source made the active and inactive calls. No cut-off for these calls is given here.

How the values were obtained:
[1] = system: TIG-3; assay: Decrease in Nrf2 expression level in human TIG3 cells at 0.3 to 3 uM by immunoblot analysis; type: ADME, cell-based; conditions: tig-3, 3 µM
How it was run: (§1)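 TIG-3 cells treated with compound, lysed in NP40 buffer (centrifuged 20 min, 4 °C); 10−20 μg protein immunoblotted for indicated proteins; band quantitation from three independent experiments, Student's t or Mann−Whitney test.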

[2] = system: TIG-3; assay: Cytoprotective activity against UV irradiation-induced stress in human TIG3 cells assessed as increase in cell survival irradiated with 50 mJ/cm2 of UV radiations followed by compound addition measured after 2 days by crystal violet staining based assay; type: functional
[3] = system: TIG-3; assay: Cytotoxicity against human TIG3 cells assessed as inhibition of colony formation by crystal violet staining based assay; type: cell-based
How it was run: (§2)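 500 cells/well seeded, cultured about 2 weeks with medium (control or compound-supplemented) renewed every fourth day; colonies fixed, stained, counted; triplicates, Student's t test.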

[4] = system: TIG-3; assay: Cytoprotective activity against H2O2-induced oxidative stress in human TIG3 cells assessed as increase in cell survival at 3 uM pretreated with H2O2 for 2 hrs followed by compound addition measured after 72 hrs by crystal violet staining based assay; type: functional
[5] = target: Mitogen-activated protein kinase 3 (Homo sapiens) (UniProt P27361); assay: Induction of ERK1 phosphorylation at Thr202 residues in H2O2 treated human TIG3 cells at 0.6 uM pretreated with H2O2 for 2 hrs followed by compound addition by immunoblot analysis
Sequence of Mitogen-activated protein kinase 3 (Homo sapiens) (P27361 whole entry): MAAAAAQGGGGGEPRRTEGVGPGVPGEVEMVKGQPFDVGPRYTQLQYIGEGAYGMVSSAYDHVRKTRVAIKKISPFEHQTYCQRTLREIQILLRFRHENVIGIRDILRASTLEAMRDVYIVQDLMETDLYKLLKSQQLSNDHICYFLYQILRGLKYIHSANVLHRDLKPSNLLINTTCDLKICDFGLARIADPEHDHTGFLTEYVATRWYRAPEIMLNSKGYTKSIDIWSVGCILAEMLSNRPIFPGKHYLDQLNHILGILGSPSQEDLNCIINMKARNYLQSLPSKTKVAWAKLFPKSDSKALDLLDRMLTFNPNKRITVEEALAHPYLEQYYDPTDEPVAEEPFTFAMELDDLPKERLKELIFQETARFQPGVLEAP
How it was run: (§3)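 TIG-3 cells stressed with H2O2 (500 μM, 2 h), then recovered in medium containing 0.3 or 0.6 μM compound. Lysed in NP40 buffer; 10−20 μg protein immunoblotted for pAkt Ser473, p-p38 Thr180/Tyr182, p-p44/42 Thr202/Tyr204, β-catenin, survivin, Bcl-2 or full-length PARP-1. Triplicate experiments.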

[6] = target: T1, MAP kinase p38 (Homo sapiens) (UniProt O15264+Q15759+Q16539+P53778); assay: Induction of p38 MAPK phosphorylation at Thr180/Tyr182 residues in H2O2 treated human TIG3 cells at 0.6 uM pretreated with H2O2 for 2 hrs followed by compound addition by immunoblot analysis; how it was run: as §3
[7] = system: TIG-3; assay: Induction of oxidative stress in human TIG3 cells assessed as increase in p53 expression level at 0.6 uM by immunoblot analysis; type: cell-based; conditions: tig-3, 0.6 µM; how it was run: as §1
[8] = system: TIG-3; assay: Decrease in keap1 expression level in human TIG3 cells at 0.3 to 3 uM by immunoblot analysis; type: ADME, cell-based; conditions: tig-3, 3 µM; how it was run: as §1
[9] = system: TIG-3; assay: Cytoprotective activity against H2O2-induced oxidative stress in human TIG3 cells assessed as increase in Bcl2 level at 0.6 uM pretreated with H2O2 for 2 hrs followed by compound addition by immunoblot analysis; type: functional, cell-based; how it was run: as §3
[10] = system: TIG-3; assay: Cytotoxicity against human TIG3 cells assessed as cell death at 0.6 uM; type: cell-based; conditions: tig-3, 0.6 µM
How it was run: (§4)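 Phase-contrast microscopy of morphology of control and treated normal human TIG-3 fibroblasts.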

[11] = system: TIG-3; assay: Effect on p21 WAF1 expression level in human TIG3 cells at 0.3 to 3 uM by immunoblot analysis; type: ADME, cell-based; conditions: tig-3, 3 µM; how it was run: as §1
[12] = system: TIG-3; assay: Cytotoxicity against human TIG3 cells assessed as induction of morphological changes at 0.3 to 1.5 uM after 48 hrs by phase contrast microscopy; type: cell-based; conditions: tig-3, 48 h; how it was run: as §4
[13] = system: TIG-3; assay: Cytoprotective activity against H2O2-induced oxidative stress in human TIG3 cells assessed as decrease in CARF level pretreated with H2O2 for 2 hrs followed by compound addition by immuno fluorescence staining based assay; type: functional, cell-based
[14] = target: T1, MAP kinase p38 (Homo sapiens); assay: Induction of p38 MAPK phosphorylation at Thr180/Tyr182 residues in H2O2 treated human TIG3 cells pretreated with H2O2 for 2 hrs followed by compound addition by immuno fluorescence staining based analysis
How it was run: (§5)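 TIG-3 fibroblasts (DMEM, 10% FBS, 37 °C) stressed with H2O2 (500 μM, 2 h) or UV (50 mJ/cm2), then recovered in compound-supplemented medium. Cells fixed in chilled absolute methanol and immunostained for the marker. Images taken by fluorescence microscopy and staining intensity quantified. Triplicate experiments.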

[15] = system: TIG-3; assay: Cytoprotective activity against H2O2-induced oxidative stress in human TIG3 cells assessed as decrease in 53BP1 level at 0.6 uM pretreated with H2O2 for 2 hrs followed by compound addition by immuno fluorescence staining based analysis; type: functional, cell-based; how it was run: as §5
[16] = system: TIG-3; assay: Cytoprotective activity against doxorubicin-induced stress in human TIG3 cells assessed as increase in cell survival pretreated with doxorubicin for 24 hrs followed by compound addition measured after 2 days by crystal violet staining based assay; type: functional
[17] = target: Mitogen-activated protein kinase 3 (Homo sapiens) (UniProt P27361); assay: Induction of ERK1 phosphorylation at Thr202 residues in H2O2 treated human TIG3 cells pretreated with H2O2 for 2 hrs followed by compound addition by immuno fluorescence staining based analysis; how it was run: as §5
[18] = system: WI-38; assay: Cytotoxicity against human WI38 cells assessed as inhibition of colony formation by crystal violet staining based assay; type: cell-based; how it was run: as §2
[19] = system: TIG-3; assay: Cytotoxicity against human TIG3 cells assessed as induction of senescence at 70 to 72 population doubling at 0.5 uM; type: cell-based; conditions: tig-3, 0.5 µM
[20] = system: TIG-3; assay: Effect on p53 expression level in human TIG3 cells at 0.3 to 3 uM by immunoblot analysis; type: cell-based; conditions: tig-3, 3 µM; how it was run: as §1
[21] = system: TIG-3; assay: Induction of oxidative stress in human TIG3 cells assessed as increase in GADD45alpha mRNA levels by RT-PCR analysis; type: cell-based
How it was run: (§6)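 Total RNA from treated TIG-3 cells; cDNA from 2 μg RNA; PCR 95 °C 10 min, 30 cycles (95 °C 45 s, 58 °C 1 min, 72 °C 45 s), 72 °C 10 min; products on 0.8% agarose, band densitometry; three independent experiments.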

[22] = system: TIG-3; assay: Cytoprotective activity against human TIG3 cells assessed as increase in cell viability at 1.5 to 3 uM pretreated with Wi-A at 0.3 uM for 24 hrs followed by compound addition measured after 48 hrs; type: functional, cell-based
How it was run: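 TIG-3 cells pretreated with 0.3 μM Wi-A for 24 h, then incubated with 1.5 or 3 μM compound for 48 h before viability was read. Triplicate, mean ± SEM.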

[23] = target: RAC-alpha serine/threonine-protein kinase (Homo sapiens) (UniProt P31749); assay: Induction of AKT-mediated beta-catenin expression level in H2O2 treated human TIG3 cells at 0.6 uM pretreated with H2O2 for 2 hrs followed by compound addition by immunoblot analysis; how it was run: as §3
Sequence of RAC-alpha serine/threonine-protein kinase (Homo sapiens) (P31749 whole entry): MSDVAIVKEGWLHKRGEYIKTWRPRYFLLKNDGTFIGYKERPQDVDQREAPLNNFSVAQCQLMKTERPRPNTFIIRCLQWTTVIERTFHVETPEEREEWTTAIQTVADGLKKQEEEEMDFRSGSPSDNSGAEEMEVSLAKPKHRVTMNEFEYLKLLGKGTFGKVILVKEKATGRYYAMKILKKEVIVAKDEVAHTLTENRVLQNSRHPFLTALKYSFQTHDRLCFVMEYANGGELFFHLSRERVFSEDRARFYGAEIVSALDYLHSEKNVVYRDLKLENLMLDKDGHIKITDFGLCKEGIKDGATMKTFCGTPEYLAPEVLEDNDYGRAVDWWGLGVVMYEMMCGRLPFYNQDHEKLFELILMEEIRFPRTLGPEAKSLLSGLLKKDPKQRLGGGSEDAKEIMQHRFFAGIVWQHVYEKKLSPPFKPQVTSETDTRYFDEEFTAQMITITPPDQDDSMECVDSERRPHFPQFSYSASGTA

[24] = system: TIG-3; assay: Effect on mortalin expression level in human TIG3 cells at 0.3 to 3 uM by immuno fluorescence analysis; type: ADME, cell-based; conditions: tig-3, 3 µM
How it was run: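 Methanol-fixed (chilled absolute methanol) TIG-3 fibroblasts treated with Wi-A or 3βmWi-A; immunofluorescence staining with antibodies, imaged by epifluorescence microscopy; signal quantitated from three independent experiments.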

[25] = system: TIG-3; assay: Cytoprotective activity against H2O2-induced oxidative stress in human TIG3 cells assessed as decrease in phosphorylated ATM level at 0.6 uM pretreated with H2O2 for 2 hrs followed by compound addition by immuno fluorescence staining based analysis; type: functional, cell-based; how it was run: as §5
[26] = system: WI-38; assay: Cytotoxicity against human WI38 cells assessed as reduction in cell viability at 1 to 10 uM after 72 hrs; type: cell-based; conditions: wi-38, 72 h
How it was run: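 Normal fibroblasts in DMEM/10% FBS at 37 °C given 0.15 to 50 μM compound for 48 or 72 h; viability determined; triplicate, mean ± SEM.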

[27] = system: TIG-3; assay: Induction of oxidative stress against human TIG3 cells assessed as increase in CARF mRNA levels by RT-PCR analysis; type: cell-based; how it was run: as §6

For CO[C@H]1CC(=O)[C@]2(C)[C@H]3CC[C@]4(C)[C@@H]([C@H](C)[C@H]5CC(C)=C(CO)C(=O)O5)CC[C@H]4[C@@H]3C[C@H]3O[C@]32[C@H]1O, the Activity [1] was “Non-Toxic”, the Activity [2] was “Dose-dependent effect” and the Activity [3] was “Non-Toxic”. The Activity [4] was “Active”, the Activity [5] was “Active” and the Activity [6] was “Active”. For the same compound, the Activity [7] was “Non-Toxic”, the Activity [8] was “Non-Toxic” and the Activity [9] was “Active”. The Activity [10] was “Non-Toxic”, the Activity [11] was “Non-Toxic” and the Activity [12] was “Non-Toxic”. The Activity [13] was “Active”, the Activity [14] was “Active” and the Activity [15] was “Active”. For the same compound, the Activity [16] was “Dose-dependent effect”, the Activity [17] was “Active” and the Activity [18] was “Non-Toxic”. For the same compound, the Activity [19] was “Non-Toxic”, the Activity [20] was “Non-Toxic” and the Activity [21] was “Non-Toxic”. For the same compound, the Activity [22] was “Active”, the Activity [23] was “Active” and the Activity [24] was “Non-Toxic”. For the same compound, the Activity [25] was “Active”, the Activity [26] was “Non-Toxic” and the Activity [27] was “Non-Toxic”.
